# Biological target: Calcium-activated potassium channel subunit alpha-1 (Mus musculus) (UniProt Q08460)
# Experiment: Percent opening of mouse maxi-K channel expressed in xenopus oocyte at a concentration of 20 umolar under voltage clamp.
# Assay type: functional
# Details: Xenopus laevis oocytes
# How it was run: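 Xenopus laevis oocytes injected with mSlo cRNA 2–6 days before recording, kept at 17 °C in ND96 (mM: NaCl 90, KCl 1.0, CaCl2 1.0, MgCl2 1.0, HEPES 5.0, pH 7.5) with 5% horse serum and penicillin/streptomycin. Two-electrode voltage clamp, steps 500–750 ms, +20 mV increments from −60 mV holding to +140 mV. Compound gravity-perfused at 20 μM. Iberiotoxin-sensitive outward current expressed as percent of control; mean of ≥5 oocytes.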
# Sequence of Calcium-activated potassium channel subunit alpha-1 (Mus musculus) (Q08460 whole entry): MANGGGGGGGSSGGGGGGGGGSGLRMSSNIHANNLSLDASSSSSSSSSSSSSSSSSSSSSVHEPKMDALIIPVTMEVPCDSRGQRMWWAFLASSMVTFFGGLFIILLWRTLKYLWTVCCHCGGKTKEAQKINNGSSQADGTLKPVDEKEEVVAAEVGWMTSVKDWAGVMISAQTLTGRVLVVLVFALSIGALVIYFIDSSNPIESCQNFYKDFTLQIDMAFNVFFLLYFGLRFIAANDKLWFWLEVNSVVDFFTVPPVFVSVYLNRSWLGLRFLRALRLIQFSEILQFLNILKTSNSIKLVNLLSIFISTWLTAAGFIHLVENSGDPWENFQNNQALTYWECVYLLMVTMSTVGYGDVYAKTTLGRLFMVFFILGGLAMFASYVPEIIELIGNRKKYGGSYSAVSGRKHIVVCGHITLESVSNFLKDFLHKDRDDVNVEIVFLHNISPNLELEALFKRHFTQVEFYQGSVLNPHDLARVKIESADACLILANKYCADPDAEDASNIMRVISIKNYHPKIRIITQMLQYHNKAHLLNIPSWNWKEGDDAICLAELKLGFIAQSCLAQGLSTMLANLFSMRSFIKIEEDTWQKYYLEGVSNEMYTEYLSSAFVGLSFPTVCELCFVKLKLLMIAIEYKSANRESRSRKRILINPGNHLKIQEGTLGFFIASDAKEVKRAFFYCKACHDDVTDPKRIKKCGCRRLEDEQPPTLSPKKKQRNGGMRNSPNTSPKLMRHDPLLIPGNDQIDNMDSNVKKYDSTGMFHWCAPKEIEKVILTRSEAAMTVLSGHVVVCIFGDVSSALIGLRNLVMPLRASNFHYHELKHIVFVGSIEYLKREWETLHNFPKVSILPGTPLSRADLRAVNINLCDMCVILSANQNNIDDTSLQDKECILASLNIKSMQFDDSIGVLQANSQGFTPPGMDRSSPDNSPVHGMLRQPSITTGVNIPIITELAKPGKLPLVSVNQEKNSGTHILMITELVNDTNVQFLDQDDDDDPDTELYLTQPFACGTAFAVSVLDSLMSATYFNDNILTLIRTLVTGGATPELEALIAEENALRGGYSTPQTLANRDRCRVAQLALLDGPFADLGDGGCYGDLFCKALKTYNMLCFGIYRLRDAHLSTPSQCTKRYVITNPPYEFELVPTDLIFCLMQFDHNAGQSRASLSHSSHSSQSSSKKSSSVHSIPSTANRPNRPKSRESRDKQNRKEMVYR
row,Activity [%],Structure (SMILES)
1,126,Oc1ccc(Cl)cc1-n1cncc1-c1ccc(C(F)(F)F)cc1
2,101,Oc1ccc(Cl)c(-n2c(O)nnc2-c2ccc(C(F)(F)F)cc2)c1
3,121,Oc1ccc(Cl)cc1-n1c(O)nnc1-c1ccc(C(F)(F)F)cc1
4,102,Oc1ccc(Cl)cc1-n1cnnc1-c1ccc(C(F)(F)F)cc1
5,93,Cn1nc(-c2ccc(C(F)(F)F)cc2)n(-c2cc(Cl)ccc2O)c1=O
6,138,Oc1ccc(Cl)cc1-n1c(O)nnc1-c1cccc(C(F)(F)F)c1
7,125,Oc1ccc(Cl)cc1-n1c(O)nnc1Cc1ccc(C(F)(F)F)cc1
8,109,Oc1ccc(Cl)cc1Cn1c(O)nnc1-c1ccc(C(F)(F)F)cc1
9,128,Oc1ccc(Cl)cc1-n1c(S)nnc1-c1ccc(C(F)(F)F)cc1
10,99,Oc1ccc(-n2c(O)nnc2-c2ccc(C(F)(F)F)cc2)cc1Cl
11,123,Oc1ccc(Cl)cc1-c1nnc(O)n1-c1ccc(C(F)(F)F)cc1
12,117,Nc1nnc(-c2ccc(C(F)(F)F)cc2)n1-c1cc(Cl)ccc1O

# The next lines start with the molecule.
row,Structure (SMILES),Activity [%]
1,Oc1ccc(Cl)cc1-n1c(O)nnc1-c1cc(C(F)(F)F)cc(C(F)(F)F)c1,159
2,Oc1ccc(Cl)cc1Cc1nccn1-c1ccc(C(F)(F)F)cc1,105
3,O=c1onc(-c2ccc(C(F)(F)F)cc2)n1Cc1cc(Cl)ccc1O,101
4,O=c1[nH]c2cc(C(F)(F)F)ccc2n1-c1cc(Cl)ccc1O,132
5,O=c1[nH]c2cc(C(F)(F)F)ccc2n1-c1cc(C(F)(F)F)ccc1O,116
6,Oc1ccc(Cl)cc1-n1c(O)nnc1-c1ccccc1C(F)(F)F,107
7,Oc1ccc(Cl)cc1Cc1nnc(O)n1-c1ccc(C(F)(F)F)cc1,84
8,Oc1ccc(Cl)cc1-n1c(O)nnc1-c1ccccc1,101
9,O=c1onc(-c2cc(C(F)(F)F)cc(C(F)(F)F)c2)n1-c1cc(Cl)ccc1O,92
10,Oc1ccc(Cl)cc1-n1c(O)nnc1-c1ccc(F)cc1,118
11,Oc1ccc(Cl)cc1-c1nnc(O)n1Cc1ccc(C(F)(F)F)cc1,128
